Reference: ChEMBL document CHEMBL3400032 (Bioorg Med Chem, 2015)

Experiments:
Rattus norvegicus [1] = assay: Oral bioavailability in rat assessed as 2-(3-aminopiperidin-1-yl)-3-(2-chloro-5-fluorobenzyl)-5-methyl-4-oxo-4,5-dihydro-3H-imidazo[4,5-c]quinoline-8-carboxylic acid level at 10 mg/kg; format: ADME, organism-based; conditions: in vivo
[2] = Permeability of the compound at pH 7.4 by PAMPA; format: ADME; conditions: read-out: permeability
Rattus norvegicus [3] = assay: Tmax in rat assessed as 2-(3-aminopiperidin-1-yl)-3-(2-chloro-5-fluorobenzyl)-5-methyl-4-oxo-4,5-dihydro-3H-imidazo[4,5-c]quinoline-8-carboxylic acid level at 10 mg/kg, po; format: ADME, organism-based; set-up: dose 10 mg/kg, route oral; conditions: in vivo
[4] = Drug metabolism in human serum assessed as compound remaining at 1 uM after 30 mins by HPLC/MS/MS analysis relative to control; format: ADME, cell-free; conditions: read-out: Stability
How it was run: (§1)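 Test compound at 1 µM final, incubated 30 min at 37 °C in serum, or in S9 mix (50 mM potassium phosphate pH 7.4, 3 mM NADPH, 1 mg protein/mL pooled male SD rat or human liver S9). Preincubated 5 min at 37 °C, compound added in acetonitrile–water (1:1), stopped with ice-cold acetonitrile, centrifuged, filtered, parent and carboxylate hydrolysate quantified by HPLC-MS/MS.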

[5] = Drug metabolism in Sprague-Dawley rat liver S9 fraction assessed as compound remaining at 1 uM after 30 mins by HPLC/MS/MS analysis relative to control; format: ADME, subcellular; conditions: read-out: Stability; how it was run: as §1
[6] = Drug metabolism in human liver S9 fraction assessed as compound remaining at 1 uM after 30 mins by HPLC/MS/MS analysis relative to control; format: ADME, subcellular; conditions: read-out: Stability; how it was run: as §1
Dipeptidyl peptidase 4 = Dipeptidyl peptidase 4 (Homo sapiens, UniProt P27487); assay: Inhibition of human DPP4
[7] = Solubility of the compound at pH 5.5; format: physicochemical; conditions: buffer
[8] = Drug metabolism in rat serum assessed as compound remaining at 1 uM after 30 mins by HPLC/MS/MS analysis relative to control; format: ADME, cell-free; conditions: read-out: Stability; how it was run: as §1
[9] = Solubility of the compound at pH 2.5; format: physicochemical; conditions: buffer
Rattus norvegicus [10] = assay: AUC in rat assessed as 2-(3-aminopiperidin-1-yl)-3-(2-chloro-5-fluorobenzyl)-5-methyl-4-oxo-4,5-dihydro-3H-imidazo[4,5-c]quinoline-8-carboxylic acid level at 10 mg/kg, po; format: ADME, organism-based, Plasma; set-up: dose 10 mg/kg, route oral; conditions: in vivo
Rattus norvegicus [11] = assay: Cmax in rat assessed as 2-(3-aminopiperidin-1-yl)-3-(2-chloro-5-fluorobenzyl)-5-methyl-4-oxo-4,5-dihydro-3H-imidazo[4,5-c]quinoline-8-carboxylic acid level at 10 mg/kg, po; format: ADME, organism-based; set-up: dose 10 mg/kg, route oral; conditions: in vivo
[12] = Solubility of the compound at pH 7.4; format: physicochemical; conditions: buffer
[13] = Permeability of the compound at pH 5 by PAMPA; format: ADME; conditions: read-out: permeability
[14] = Plasma concentration in rat at 10 mg/kg, po after 6 hrs; format: ADME, organism-based; set-up: dose 10 mg/kg, route oral
How it was run: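 Rats dosed orally with prodrug; plasma levels of prodrug and carboxylate active metabolite measured over time, limit of quantification 1.0 ng/mL.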

[15] = Drug metabolism in human liver S9 fraction assessed as metabolite 3 formation at 1 uM after 30 mins by HPLC/MS/MS analysis relative to control; format: ADME, subcellular; conditions: s9, 0.5 h; how it was run: as §1
Serum [16] = assay: Drug metabolism in human serum assessed as 2-(3-aminopiperidin-1-yl)-3-(2-chlorobenzyl)-5-methyl-4-oxo-4,5-dihydro-3H-imidazo[4,5-c]quinoline-7-carboxylic acid formation at 1 uM after 30 mins by HPLC/MS/MS analysis relative to control; format: ADME, cell-free; conditions: 0.5 h; how it was run: as §1
Serum [17] = assay: Drug metabolism in rat serum assessed as 2-(3-aminopiperidin-1-yl)-3-(2-chlorobenzyl)-5-methyl-4-oxo-4,5-dihydro-3H-imidazo[4,5-c]quinoline-7-carboxylic acid formation at 1 uM after 30 mins by HPLC/MS/MS analysis relative to control; format: ADME, cell-free; conditions: 0.5 h; how it was run: as §1
[18] = Drug metabolism in Sprague-Dawley rat liver S9 fraction assessed as 2-(3-aminopiperidin-1-yl)-3-(2-chlorobenzyl)-5-methyl-4-oxo-4,5-dihydro-3H-imidazo[4,5-c]quinoline-7-carboxylic acid formation at 1 uM after 30 mins by HPLC/MS/MS analysis relative to control; format: ADME, subcellular; conditions: s9, 0.5 h; how it was run: as §1
Rattus norvegicus [19] = assay: Oral bioavailability in rat assessed as 2-(3-aminopiperidin-1-yl)-3-(2-chlorobenzyl)-5-methyl-4-oxo-4,5-dihydro-3H-imidazo[4,5-c]quinoline-7-carboxylic acid level at 10 mg/kg; format: ADME, organism-based; conditions: in vivo
Rattus norvegicus [20] = assay: Oral bioavailability in rat assessed as 2-(3-aminopiperidin-1-yl)-3-(2-chlorobenzyl)-5-methyl-4-oxo-4,5-dihydro-3H-imidazo[4,5-c]quinoline-7-carboxylic acid level at 20 mg/kg; format: ADME, organism-based; conditions: in vivo
Rattus norvegicus [21] = assay: AUC in rat assessed as 2-(3-aminopiperidin-1-yl)-3-(2-chlorobenzyl)-5-methyl-4-oxo-4,5-dihydro-3H-imidazo[4,5-c]quinoline-7-carboxylic acid level at 20 mg/kg, po; format: ADME, organism-based, Plasma; set-up: dose 20 mg/kg, route oral; conditions: in vivo
Rattus norvegicus [22] = assay: Tmax in rat assessed as 2-(3-aminopiperidin-1-yl)-3-(2-chlorobenzyl)-5-methyl-4-oxo-4,5-dihydro-3H-imidazo[4,5-c]quinoline-7-carboxylic acid level at 20 mg/kg, po; format: ADME, organism-based; set-up: dose 20 mg/kg, route oral; conditions: in vivo
Rattus norvegicus [23] = assay: Cmax in rat assessed as 2-(3-aminopiperidin-1-yl)-3-(2-chlorobenzyl)-5-methyl-4-oxo-4,5-dihydro-3H-imidazo[4,5-c]quinoline-7-carboxylic acid level at 20 mg/kg, po; format: ADME, organism-based; set-up: dose 20 mg/kg, route oral; conditions: in vivo
Liver microsome [24] = assay: Clearance in human liver microsomes assessed per mg protein
Liver microsome [25] = assay: Clearance in Sprague-Dawley rat liver microsomes assessed per mg protein
[26] = Clearance in rat at 3 mg/kg, iv; format: ADME, organism-based; set-up: dose 3 mg/kg, route intravenous; conditions: in vivo
[27] = AUC in rat at 3 mg/kg, iv; format: ADME, organism-based; set-up: dose 3 mg/kg, route intravenous; conditions: plasma
[28] = Volume of distribution at steady state in rat at 3 mg/kg, iv; format: ADME, organism-based; set-up: route intravenous, dose 3 mg/kg; conditions: in vivo, read-out: Vdss
[29] = Half life in rat at 3 mg/kg, iv; format: ADME, organism-based; set-up: dose 3 mg/kg, route intravenous; conditions: in vivo
Rattus norvegicus [30] = assay: Oral bioavailability in rat assessed as 2-(3-aminopiperidin-1-yl)-3-(2-chloro-5-fluorobenzyl)-5-methyl-4-oxo-4,5-dihydro-3H-imidazo[4,5-c]quinoline-7-carboxylic acid level at 10 mg/kg; format: ADME, organism-based; conditions: in vivo
Rattus norvegicus [31] = assay: AUC in rat assessed as 2-(3-aminopiperidin-1-yl)-3-(2-chloro-5-fluorobenzyl)-5-methyl-4-oxo-4,5-dihydro-3H-imidazo[4,5-c]quinoline-7-carboxylic acid level at 10 mg/kg, po; format: ADME, organism-based, Plasma; set-up: dose 10 mg/kg, route oral; conditions: in vivo
[32] = Half life in rat at 1.5 mg/kg, iv; format: ADME, organism-based; set-up: dose 1.5 mg/kg, route intravenous; conditions: in vivo
[33] = AUC in rat at 1.5 mg/kg, iv; format: ADME, organism-based; set-up: dose 1.5 mg/kg, route intravenous; conditions: plasma
[34] = Clearance in rat at 1.5 mg/kg, iv; format: ADME, organism-based; set-up: dose 1.5 mg/kg, route intravenous; conditions: in vivo
[35] = Volume of distribution at steady state in rat at 1.5 mg/kg, iv; format: ADME, organism-based; set-up: dose 1.5 mg/kg, route intravenous; conditions: in vivo, read-out: Vdss

Dipeptidyl peptidase 4, sequence (P27487 whole entry): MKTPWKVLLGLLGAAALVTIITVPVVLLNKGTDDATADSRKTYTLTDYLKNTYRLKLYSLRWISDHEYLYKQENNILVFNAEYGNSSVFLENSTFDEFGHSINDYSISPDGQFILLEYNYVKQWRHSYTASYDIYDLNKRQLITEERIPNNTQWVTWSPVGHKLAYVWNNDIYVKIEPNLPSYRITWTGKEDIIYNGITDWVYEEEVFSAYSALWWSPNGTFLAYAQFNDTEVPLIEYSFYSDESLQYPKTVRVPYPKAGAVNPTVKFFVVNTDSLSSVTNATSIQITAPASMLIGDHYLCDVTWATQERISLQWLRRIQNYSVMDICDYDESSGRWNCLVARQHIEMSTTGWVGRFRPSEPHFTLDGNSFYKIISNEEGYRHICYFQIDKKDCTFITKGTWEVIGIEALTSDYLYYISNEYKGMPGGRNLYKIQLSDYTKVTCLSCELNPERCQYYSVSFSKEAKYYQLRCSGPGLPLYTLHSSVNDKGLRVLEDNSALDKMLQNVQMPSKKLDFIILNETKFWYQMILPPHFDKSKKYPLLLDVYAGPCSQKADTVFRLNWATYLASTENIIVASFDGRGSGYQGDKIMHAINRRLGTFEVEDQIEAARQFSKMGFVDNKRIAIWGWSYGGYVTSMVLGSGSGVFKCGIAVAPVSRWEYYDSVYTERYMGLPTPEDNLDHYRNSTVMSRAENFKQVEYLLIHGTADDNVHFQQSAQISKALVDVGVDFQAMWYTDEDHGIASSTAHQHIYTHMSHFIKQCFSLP

| Papp [2] [×10⁻⁶ cm/s] | remaining at 0.5 h, 1 µM [4] [%] | remaining at 0.5 h, 1 µM [5] [%] | remaining at 0.5 h, 1 µM [6] [%] | solubility [7] [µg/mL] | remaining at 0.5 h, 1 µM [8] [%] | solubility [9] [µg/mL] | solubility [12] [µg/mL] | Papp [13] [×10⁻⁶ cm/s] | Drug metabolism [15] | Drug metabolism (Serum [16]) | Drug metabolism (Serum [17]) | Drug metabolism [18] | SMILES | CLH (Liver microsome [24]) [µL/min/mg] | CLH (Liver microsome [25]) [µL/min/mg] | further results |
| --- | --- | --- | --- | --- | --- | --- | --- | --- | --- | --- | --- | --- | --- | --- | --- | --- |
| 41.4 | 92 | 70 | > 99 | – | 8.4 | – | – | 36.2 | metabolite_detected | metabolite_detected | metabolite_detected | metabolite_detected | COC(=O)c1ccc2c3nc(N4CCC[C@@H](N)C4)n(Cc4ccccc4Cl)c3c(=O)n(C)c2c1.Cl | – | – | concentration at 6 h [14]: < 1 ng/mL; F (Rattus norvegicus [19]): 90% |
| 14.2 | < 0.5 | 1 | 17 | 2 | < 0.5 | 54 | 2 | 12.5 | metabolite_detected | metabolite_detected | metabolite_detected | metabolite_detected | Cc1oc(=O)oc1COC(=O)c1ccc2c3nc(N4CCC[C@@H](N)C4)n(Cc4ccccc4Cl)c3c(=O)n(C)c2c1.Cl | – | – | F (Rattus norvegicus [20]): 4%; AUC (Rattus norvegicus [21]): 61.9 ng·h/mL; Tmax (Rattus norvegicus [22]): 15 min; Cmax (Rattus norvegicus [23]): 81.7 ng/mL |
| < 0.1 | – | – | – | – | – | – | – | < 0.1 | – | – | – | – | Cn1c(=O)c2c(nc(N3CCC[C@@H](N)C3)n2Cc2ccccc2Cl)c2ccc(C(=O)O)cc21 | < 10 | < 10 | clearance [26]: 181 mL/min/kg; AUC [27]: 276 ng·h/mL; Vd [28]: 4.5 L/kg; half-life [29]: 36 min |
| 15.9 | < 0.5 | 3.6 | 13 | 1 | < 0.5 | 47 | < 1 | 15.8 | – | – | – | – | Cc1oc(=O)oc1COC(=O)c1ccc2c3nc(N4CCC[C@@H](N)C4)n(Cc4cc(F)ccc4Cl)c3c(=O)n(C)c2c1.Cl | – | – | F (Rattus norvegicus [30]): 4.8%; AUC (Rattus norvegicus [31]): 43.9 ng·h/mL |

| SMILES | Papp [2] [×10⁻⁶ cm/s] | remaining at 0.5 h, 1 µM [4] [%] | remaining at 0.5 h, 1 µM [5] [%] | remaining at 0.5 h, 1 µM [6] [%] | solubility [7] [µg/mL] | remaining at 0.5 h, 1 µM [8] [%] | solubility [9] [µg/mL] | solubility [12] [µg/mL] | Papp [13] [×10⁻⁶ cm/s] | Drug metabolism [15] | Drug metabolism (Serum [16]) | Drug metabolism (Serum [17]) | Drug metabolism [18] | CLH (Liver microsome [24]) [µL/min/mg] | CLH (Liver microsome [25]) [µL/min/mg] | further results |
| --- | --- | --- | --- | --- | --- | --- | --- | --- | --- | --- | --- | --- | --- | --- | --- | --- |
| Cc1oc(=O)oc1COC(=O)c1ccc2c(c1)c1nc(N3CCC[C@@H](N)C3)n(Cc3cc(F)ccc3Cl)c1c(=O)n2C.Cl | 8.4 | < 0.5 | 1 | 3.5 | 2 | < 0.5 | 25 | < 1 | 11 | – | – | – | – | – | – | F (Rattus norvegicus [1]): 11.7%; Tmax (Rattus norvegicus [3]): 120 min; IC50 (Dipeptidyl peptidase 4): 4.7 nM; AUC (Rattus norvegicus [10]): 72.7 ng·h/mL; Cmax (Rattus norvegicus [11]): 14.8 ng/mL |
| Cn1c(=O)c2c(nc(N3CCC[C@@H](N)C3)n2Cc2ccccc2Cl)c2cc(C(=O)O)ccc21 | < 0.1 | – | – | – | – | – | – | – | < 0.1 | – | – | – | – | < 10 | < 10 | half-life [32]: 60 min; AUC [33]: 188 ng·h/mL; clearance [34]: 132 mL/min/kg; Vd [35]: 2.9 L/kg |
